Assay results of several laboratories.
Each line is one published result; the experiments were not run side by side.
MAPK14: Mitogen-activated protein kinase 14 (MAPK14, Homo sapiens, UniProt Q16539)
PDE3A: cGMP-inhibited 3',5'-cyclic phosphodiesterase 3A (PDE3A, Homo sapiens, UniProt Q14432)
HTR1A: 5-hydroxytryptamine receptor 1A (HTR1A, Homo sapiens, UniProt P08908)
LRRK2: Leucine-rich repeat serine/threonine-protein kinase 2 (LRRK2, Homo sapiens, UniProt Q5S007)
Ephx2: Bifunctional epoxide hydrolase 2 (Ephx2, Rattus norvegicus, UniProt P80299)
MST1R: Macrophage-stimulating protein receptor (MST1R, Homo sapiens, UniProt Q04912)

Structure (SMILES) | target | test | IC50
CC/C(=N\NC(=O)C(C)Nc1ccccc1)c1ccc(O)c(C)c1O (stereo not drawn) | cAMP-dependent protein kinase catalytic subunit beta (PRKACB, Homo sapiens, UniProt P22694) | enzyme activity, inhibitor | 24.9 nM
CC(C)(C)n1nc(-c2cnc3cc(OC4CC4)ccc3c2)c(C(N)=O)c1N | MAPK14 | cell-free assay | > 10000 nM
COc1cc2c(cc1OC)-c1c/c(=N\c3c(C)cc(C)cc3C)n(C)c(=O)n1CC2 | PDE3A | enzyme activity, inhibitor, FP | 0.067 nM
Cc1ccc(NC(=O)c2cccc(N(C)C)c2)cc1NC(=O)c1ccc(O)cc1 | MAPK14 | enzyme activity, inhibitor, ADP detection | 300 nM
CC1Cc2ccccc2N1C(=O)NCCCCN(C)[C@@H]1Cc2cccc3[nH]c(=O)n(c23)C1 (mixture of isomers) | HTR1A | ligand displacement, radioligand | 25.6 nM
CCCC[C@H](NC(=O)[C@H](C)c1c(C)[nH]c2ccc(O)cc12)c1ncc(-c2cc3ccccc3nc2OC)[nH]1 | Prostaglandin E2 receptor EP3 subtype (PTGER3, Homo sapiens, UniProt P43115) | enzyme activity | 8650 nM
CSc1ccc(/C=C2/C(C)=C(CC(=O)O)c3cc(F)ccc32)cc1 | PDE3A | enzyme activity, inhibitor | > 100000 nM
CC(Cc1ccc(O)c(O)c1)C(C)Cc1ccc(O)c(O)c1 (stereo not drawn) | LRRK2 | enzyme activity, inhibitor, radiometric | 456 nM
Cc1cnc(-c2ccc(-c3ccc(NC(=O)Nc4c(F)cc(F)cc4F)cc3F)c3c2C(=O)NC3)[nH]1 | LRRK2 | enzyme activity, inhibitor | 13.4 nM
CCC(C)(O)C(=O)N1CCC(NC(=O)Nc2ccc(OC(F)(F)F)c(F)c2)CC1 (stereo not drawn) | Ephx2 | enzyme activity, inhibitor | 10.6 nM
CN(C)CCC=C1c2ccccc2CCc2ccccc21 | Estrogen receptor (ESR1, Homo sapiens, UniProt P03372) | reporter gene, antagonist | 25400 nM
COc1ccc2c(Oc3ccc4c(C(=O)Nc5ccccc5N)cccc4c3)ccnc2c1 | MST1R | enzyme activity, inhibitor | > 500 nM
O=c1ccc2cc(O)c(O)cc2o1 | Leucine-rich repeat serine/threonine-protein kinase 2 (LRRK2, Homo sapiens, UniProt Q5S007, G2019S) | enzyme activity, inhibitor, radiometric | 358 nM
CN1CCN(c2ccc(Nc3ncc4cc(C#N)c(=O)n(C5CCCC5)c4n3)cc2)CC1 | Casein kinase I isoform epsilon (CSNK1E, Homo sapiens, UniProt P49674) | enzyme activity, inhibitor | 5490 nM
N#C/C(=C\c1ccc(O)c(O)c1)C(=O)OC/C=C/c1ccccc1 | LRRK2 | enzyme activity, inhibitor, radiometric | 619 nM
COc1cc(C[C@H]2C(=O)OC[C@@H]2Cc2ccc(OC)c(OC)c2)ccc1O | PDE3A | enzyme activity, inhibitor | > 20000 nM
CNc1nc(C)nc(N[C@H]2CCC[C@@H](C(=O)NCc3ccc(C#N)cc3C(F)(F)F)C2)n1 | Ephx2 | enzyme activity, inhibitor | 2.9 nM
CNC(=O)c1cc2c(Oc3ccc(NC(=O)C4(C(=O)Nc5ccc(F)cc5)CC4)cc3)ccnc2cc1OC | MST1R | enzyme activity, inhibitor, radiometric | 43 nM
Cc1nn2c(-c3c(C)nn(C)c3-c3ccc(C(F)(F)F)cc3)nc(CO)c2c(=O)[nH]1 | PDE3A | enzyme activity, inhibitor | 11800 nM
CN(CCCCNC(=O)c1cc2ccccc2[nH]1)[C@@H]1Cc2cccc3[nH]c(=O)n(c23)C1 | HTR1A | ligand displacement, radioligand | 137 nM
CC(C)(C)n1nc(-c2ccc3nc(OC4CC4)ccc3c2)c(C(N)=O)c1N | Death-associated protein kinase 3 (DAPK3, Homo sapiens, UniProt O43293) | cell-free assay | > 10000 nM
